ChEMBL document CHEMBL1177638, “Synthesis of pyrrolo[3,2-h]quinolinones with good photochemotherapeutic activity and no DNA damage” (Bioorg Med Chem, 2010)
The source made the active and inactive calls. No cut-off for these calls is given here.

How the values were obtained:
Jurkat [1] = assay: Induction of lipid peroxidation in human Jurkat cells irradiated with 2.5 J/cm'2 assessed as increase in malondialdehyde production after 24 hrs by TBARS assay relative to untreated control; format: functional, cell-based
Procedure, shortened: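 Jurkat cells (500,000) were irradiated (2.5 J/cm²) with compound present and incubated 24 h. Supernatant was kept with BHT, and cells were lysed in 1% SDS, with protein measured by the Peterson method. Malondialdehyde was measured by thiobarbituric acid reaction (fluorescence, 553 nm) against a 1,1,3,3-tetraethoxypropane standard curve. Results are given as nmol TBARS normalized to protein.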

MCF7 [2] = assay: Phototoxicity against human MCF7 cells irradiated with 3.75 J/cm'2 after 72 hrs by MTT assay; format: functional, cell-based; conditions: MCF7, light or radiation study
Procedure, shortened: (§1)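 Cells were seeded at 8 × 10³ and preincubated 18 h at 37 °C, 5% CO₂. Jurkat and K-562 grew in RPMI-1640, MCF-7 and NCTC-2544 in DMEM, and LoVo in Ham's F12, all with 10% FBS plus penicillin and streptomycin. Compounds in DMSO were diluted in HBSS, pH 7.2 (range 20–0.31; DMSO ≤1%) and applied 30 min at 37 °C. Wells were then UV-A irradiated (365 nm; 2.5 or 3.75 J/cm²), medium was replaced, and MTT was read after 72 h.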

Jurkat [3] = assay: Cell cycle arrest in human Jurkat cells assessed as accumulation in G1 phase at 1 uM irradiated with 25 J/cm'2 after 24 hrs by flow cytometry
Jurkat [4] = assay: Cell cycle arrest in human Jurkat cells assessed as accumulation in subG1 phase at 1 uM irradiated with 20 J/cm'2 after 24 hrs by flow cytometry; format: functional
Procedure, shortened: (§2)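 Exponentially growing Jurkat cells (5 × 10⁵) were irradiated with compound present. Drug was removed, and cells were kept 24 h in RPMI-1640, fixed in ice-cold 70% ethanol, and treated overnight with RNAse (10 KU/mL) in PBS. Cells were stained with propidium iodide and run on a flow cytometer, with DNA content reported as the fraction of cells in each cycle phase.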

Jurkat [5] = assay: Induction of apoptosis in human Jurkat cells assessed as lysosomal dysfunction at 1 uM after 2 hrs post-irradiation with 2.5 J/cm'2 using acridine orange dye by flow cytometry; format: functional
Procedure, shortened: (§3)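 Jurkat cells were irradiated (2.5 J/cm²) with compound present and collected at 2 and 4 h. They were resuspended in RPMI-1640 containing acridine orange, and the percentage of red-fluorescent cells (intact lysosomes) was scored by flow cytometry. Values are mean ± SD of at least three independent experiments.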

[6] = Phototoxicity against human sNCTC-2544 cells irradiated with 3.75 J/cm'2 after 72 hrs by MTT assay; format: functional, cell-based; conditions: NCTC-2544, light or radiation study; procedure, shortened: as §1
K562 [7] = assay: Phototoxicity against human K562 cells irradiated with 3.75 J/cm'2 after 72 hrs by MTT assay; format: functional, cell-based; conditions: K562, light or radiation study; procedure, shortened: as §1
Jurkat [8] = assay: Induction of apoptosis in human Jurkat cells assessed as increase in mitochondrial ROS production at 1 uM after 6 hrs post-irradiation with 2.5 J/cm'2 by FACS analysis; format: functional
Procedure, shortened: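 Jurkat cells were irradiated (2.5 J/cm²) with compound present and collected 6 h later. They were resuspended in HBSS with hydroethidine and DCFDA (2.5 and 5, respectively) and held at 37 °C for 15 or 30 min. Flow cytometry used 488 nm excitation, reading 620 nm for HE and 530 nm for DCF, with at least 10,000 events. Values are mean ± SD, three independent experiments.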

Jurkat [9] = assay: Induction of apoptosis in human Jurkat cells assessed as induction of loss of membrane potential at 1 uM after 2 hrs post-irradiation with 20 J/cm'2 by flow cytometry; format: functional
Procedure, shortened: (§4)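 Irradiated Jurkat cells treated with compound were collected 2 and 4 h after irradiation and resuspended in HBSS containing JC-1. Green (FL1) and orange (FL2) fluorescence were read by flow cytometry, with at least 10,000 events per sample. Values are mean ± SD of at least three independent experiments.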

Jurkat [10] = assay: Induction of apoptosis in human Jurkat cells assessed as phosphatidylserine esposure after 30 mins using annexin-V FITC and PI staining by flow cytometry; format: functional, cell-based
Procedure, shortened: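 Jurkat cells (100,000) were irradiated (2.5 J/cm²) with compound present and centrifuged 30 min, 1 h or 2 h later. They were stained with Annexin V-FITC/PI for 15 min in the dark, and FITC (FL1) and PI (FL3) were read by flow cytometry, with at least 10,000 events. Cells were classed as intact, early apoptotic, late apoptotic/necrotic or necrotic. Values are the mean of three experiments.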

Jurkat [11] = assay: Induction of apoptosis in human Jurkat cells assessed as induction of loss of membrane potential at 1 uM after 4 hrs post-irradiation with 20 J/cm'2 by flow cytometry; format: functional; procedure, shortened: as §4
Jurkat [12] = assay: Induction of apoptosis in human Jurkat cells assessed as lysosomal dysfunction at 1 uM after 4 hrs post-irradiation with 2.5 J/cm'2 using acridine orange dye by flow cytometry; format: functional; procedure, shortened: as §3
LoVo [13] = assay: Phototoxicity against human LoVo cells irradiated with 2.5 J/cm'2 after 72 hrs by MTT assay; format: functional, cell-based; conditions: light or radiation study; procedure, shortened: as §1
MCF7 [14] = assay: Phototoxicity against human MCF7 cells irradiated with 2.5 J/cm'2 after 72 hrs by MTT assay; format: functional, cell-based; conditions: MCF7, light or radiation study; procedure, shortened: as §1
[15] = Phototoxicity against human sNCTC-2544 cells irradiated with 2.5 J/cm'2 after 72 hrs by MTT assay; format: functional, cell-based; conditions: NCTC-2544, light or radiation study; procedure, shortened: as §1
Jurkat [16] = assay: Phototoxicity against human Jurkat cells irradiated with 2.5 J/cm'2 after 72 hrs by MTT assay; format: functional, cell-based; conditions: light or radiation study; procedure, shortened: as §1
Jurkat [17] = assay: Phototoxicity against human Jurkat cells irradiated with 3.75 J/cm'2 after 72 hrs by MTT assay; format: functional, cell-based; conditions: light or radiation study; procedure, shortened: as §1
Jurkat [18] = assay: Induction of apoptosis in human Jurkat cells assessed as induction of loss of membrane potential at 1 uM after 4 hrs post irradiation with 20 J/cm'2 using JC1 staining by FACS; format: functional; procedure, shortened: as §4
Jurkat [19] = assay: Cell cycle arrest in human Jurkat cells assessed as accumulation in S phase at 1 uM irradiated with 20 J/cm'2 after 24 hrs by flow cytometry; format: functional; procedure, shortened: as §2
K562 [20] = assay: Phototoxicity against human K562 cells irradiated with 2.5 J/cm'2 after 72 hrs by MTT assay; format: functional, cell-based; conditions: K562, light or radiation study; procedure, shortened: as §1
Nucleic Acid [21] = assay: Binding affinity to salmon testes DNA assessed as intercalation by linear dichroism experiment; format: nucleic-acid assay; conditions: Salmonidae
Procedure, shortened: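 Salmon testes DNA was mixed with compound at [Drug]/[DNA] ratios of 0, 0.02 and 0.04 in 10 mM phosphate buffer, pH 7.2. Samples were oriented in a rotating cylindrical flow cuvette (0.14 cm path, 800 rpm), and linear dichroism spectra were recorded over roughly 250–450 nm.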

Jurkat [22] = assay: Cell cycle arrest in human Jurkat cells assessed as accumulation in G2/M phase at 1 uM irradiated with 25 J/cm'2 after 24 hrs by flow cytometry
LoVo [23] = assay: Phototoxicity against human LoVo cells irradiated with 3.75 J/cm'2 after 72 hrs by MTT assay; format: functional, cell-based; conditions: light or radiation study; procedure, shortened: as §1
Jurkat [24] = assay: Induction of apoptosis in human Jurkat cells assessed as induction of loss of membrane potential at 1 uM after 2 hrs post-irradiation with 20 J/cm'2 using JC1 staining by FACS; format: functional; procedure, shortened: as §4
Jurkat [25] = assay: Induction of apoptosis in human Jurkat cells assessed as induction of loss of membrane potential at 2.5 uM after 4 hrs post-irradiation with 20 J/cm'2 by flow cytometry; format: functional
Procedure, shortened: (§5)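 JC-1 probe at 1 µg/mL in HBSS was added to Jurkat cells spun down 2 or 4 h after UV-A irradiation with the compound. Green (FL1) and orange (FL2) fluorescence were read by flow cytometry, ≥10,000 events per sample. Values are means ± SD of at least three independent experiments.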

Nucleic Acid [26] = assay: Binding affinity to UV irradiated pBR322 assessed as strand break by electrophoresis; format: nucleic-acid assay; conditions: Escherichia coli
Procedure, shortened: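 Plasmid irradiated with the compound. Aliquots were then incubated at 37 °C with Fpg or Endo III. Bands were quantified densitometrically and supercoiled (Form I) and open circular (Form II) fractions were calculated.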

Jurkat [27] = assay: Induction of apoptosis in human Jurkat cells assessed as induction of loss of membrane potential at 2.5 uM after 2 hrs post-irradiation with 20 J/cm'2 using JC1 staining by FACS; format: functional; procedure, shortened: as §5
Jurkat [28] = assay: Induction of apoptosis in human Jurkat cells assessed as lysosomal dysfunction at 2.5 uM after 4 hrs post-irradiation with 2.5 J/cm'2 using acridine orange dye by flow cytometry; format: functional
Procedure, shortened: (§6)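 Jurkat cells were irradiated (2.5 J/cm² UV-A) with the compound and collected 2 or 4 h later. They were resuspended in RPMI-1640 containing acridine orange 1 µM. Intact-lysosome cells were scored by red fluorescence on flow cytometry. Values are means ± SD of at least three independent experiments.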

Jurkat [29] = assay: Induction of apoptosis in human Jurkat cells assessed as lysosomal dysfunction at 2.5 uM after 2 hrs post-irradiation with 2.5 J/cm'2 using acridine orange dye by flow cytometry; format: functional; procedure, shortened: as §6
[30] = Photodamaging activity to bovine serum albumin irradiated with 2.5 J/cm'2 UV light assessed as increase in carbonyl content; format: physicochemical; conditions: cattle
Procedure, shortened: (§7)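 BSA or RNase A at 2 mg/mL in phosphate buffer was irradiated with the compound in a quartz cuvette for various times. Carbonyl content was measured spectrophotometrically after 2,4-dinitrophenylhydrazine derivatization.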

Jurkat [31] = assay: Induction of apoptosis in human Jurkat cells assessed as induction of loss of membrane potential at 2.5 uM after 2 hrs post-irradiation with 20 J/cm'2 by flow cytometry; format: functional; procedure, shortened: as §5
[32] = Photodamaging activity to ribonuclease irradiated with 2.5 J/cm'2 UV light assessed as increase in carbonyl content; format: physicochemical; procedure, shortened: as §7
Jurkat [33] = assay: Induction of apoptosis in human Jurkat cells assessed as induction of loss of membrane potential at 2.5 uM after 4 hrs post irradiation with 20 J/cm'2 using JC1 staining by FACS; format: functional; procedure, shortened: as §5
Jurkat [34] = assay: Induction of apoptosis in human Jurkat cells assessed as increase in mitochondrial ROS production at 2.5 uM after 6 hrs post-irradiation with 2.5 J/cm'2 by FACS analysis; format: functional
Procedure, shortened: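 Jurkat cells were collected 6 h after UV-A irradiation (2.5 J/cm²) with the compound and resuspended in HBSS with hydroethidine 2.5 µM or DCFDA 5 µM. They were incubated at 37 °C for 15 or 30 min. Flow cytometry used 488 nm excitation, with emission at 620 nm (HE) or 530 nm (DCF), acquiring ≥10,000 events. Values are means ± SD of three independent experiments.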

| SMILES | Activity (Jurkat [1]) | IC50 (MCF7 [2]) | Activity (Jurkat [3]) | Activity (Jurkat [4]) | Activity (Jurkat [5]) | IC50 [6] | IC50 (K562 [7]) | Activity (Jurkat [8]) | Activity (Jurkat [12]) | IC50 (LoVo [13]) | IC50 (MCF7 [14]) | IC50 [15] | IC50 (Jurkat [16]) | Activity (Jurkat [19]) | IC50 (K562 [20]) | Activity (Nucleic Acid [21]) | Activity (Jurkat [22]) | IC50 (LoVo [23]) | also measured |
| --- | --- | --- | --- | --- | --- | --- | --- | --- | --- | --- | --- | --- | --- | --- | --- | --- | --- | --- | --- |
| CCOC(=O)c1cc2c(n1C)-c1[nH]c(=O)c(S(=O)(=O)c3ccccc3)cc1CC2 | Dose-dependent effect | 1000 nM | 16.1% | 63.3% | 29.72% | 1100 nM | 900 nM | 0.7% | 36.97% | 1100 nM | 1200 nM | 1200 nM | 700 nM | 6.6% | 1000 nM | inactive | 14% | 1000 nM | Activity (Jurkat [9]): 1.3%; Activity (Jurkat [10]): Active; Activity (Jurkat [11]): 5.14%; IC50 (Jurkat [17]): 500 nM; Activity (Jurkat [18]): 94.8%; Activity (Jurkat [24]): 98.68% |
| O=c1ccc2ccc3occc3c2o1 [ANGELICIN] | Dose-dependent effect | 1500 nM | 12.3% | 30.8% | 9.82% | 900 nM | 1000 nM | Active | 6.63% | 3600 nM | 4400 nM | 4200 nM | 1000 nM | 46.7% | 1200 nM | Active | 10.2% | 1500 nM | Activity (Jurkat [25]): 41.2%; Activity (Nucleic Acid [26]): Active; Activity (Jurkat [27]): 98.92%; Activity (Jurkat [28]): 50.85%; Activity (Jurkat [29]): 15.03%; Activity [30]: Active; Activity (Jurkat [31]): 1.08%; Activity [32]: Active; Activity (Jurkat [33]): 58.8%; Activity (Jurkat [34]): 15.82% |
